Article PMC7501955 (Drug Design, Development and Therapy, 2020)

System: duck HBV (DHBV)
Assay: Antiviral efficacy in a duck HBV model, serum DHBV DNA by quantitative PCR
Assay type: in vivo, Pekin ducklings
Conditions: DHBV-infected ducks, 50 mg/kg 3TC; for Serum DHBV DNA: P<0.001
In short: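 Pekin ducklings were infected with DHBV-positive duck serum and assayed for DNA load 7 days later (T0). Groups of five received test compound at 25, 50 or 100 mg/kg by oral gavage for 14 days. Controls were saline (negative) and 3TC 50 mg/kg once daily (positive). Serum DHBV DNA was measured by qPCR on treatment days 0, 7, 14 and 3 days after stopping; mean ± SD.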

Nc1ccn([C@@H]2CS[C@H](CO)O2)c(=O)n1 [3TC, lamivudine] was tested, and the “Reduction of serum DHBV DNA compared to vehicle controls” value (T7) was “up to 2 log10”, the “Serum DHBV DNA” value (T7 (day 7 of treatment)) was “significantly inhibited” and the “Serum DHBV DNA” value (T14 (day 14 of treatment)) was “significantly inhibited”.
